Compound activity (PubChem)
Mcl1-Bid inh: Mcl-1/Bid interaction inhibition; Q07820; TR-FRET Mcl-1/Bid-Dy647 peptide binding, 1536-well; inhibition, % at 21.7 µM; 0.97% of 220,000 active; AID 1021;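 active means compounds that cut the binding signal by more than half at the single screening dose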;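 further: His-tagged Mcl-1 with europium anti-His antibody binding Bid BH3 peptide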
Bim-Mcl-1: disrupts Bim peptide binding to human Mcl-1. AID 1009. Bead-based flow cytometry, Bim peptide-Mcl-1 binding. Q07820. inhibition, % at 10 µM. 0.1% of 190,000 active; in the data active means inhibition above about 40%
Hck-Nef inh: blocks Nef-activated human Hck kinase. inhibition, % at 20 µM. P08631. AID 463187. Recombinant Hck-YEEI plus Nef, Z-Lyte FRET kinase assay. 0.68% of 220,000 active;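 active means Hck-Nef kinase inhibition above about 50%, limit read from the data; inactive means inhibition below that limit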
Target sequence (P08631 whole entry, looked up): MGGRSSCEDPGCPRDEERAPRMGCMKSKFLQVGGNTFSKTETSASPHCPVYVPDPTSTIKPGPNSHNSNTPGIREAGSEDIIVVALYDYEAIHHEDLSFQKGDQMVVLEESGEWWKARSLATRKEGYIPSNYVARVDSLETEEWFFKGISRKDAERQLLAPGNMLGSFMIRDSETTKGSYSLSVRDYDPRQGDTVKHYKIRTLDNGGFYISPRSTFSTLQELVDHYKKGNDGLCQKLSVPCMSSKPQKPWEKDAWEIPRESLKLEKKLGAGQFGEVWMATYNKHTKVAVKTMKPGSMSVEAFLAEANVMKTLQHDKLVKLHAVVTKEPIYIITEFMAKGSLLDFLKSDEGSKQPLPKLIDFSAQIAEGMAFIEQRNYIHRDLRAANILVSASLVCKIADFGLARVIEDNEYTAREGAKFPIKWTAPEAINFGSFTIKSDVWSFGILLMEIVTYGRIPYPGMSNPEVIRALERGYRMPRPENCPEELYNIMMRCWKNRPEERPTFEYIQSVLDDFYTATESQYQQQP
Calb biofilm kill: mixture kills Candida albicans biofilm cells | C. albicans biofilm persisters + clotrimazole, fluorescence viability; primary screen in compound mixtures of four per well | inhibition, % at 7.6 µM | 0.02% of 120,000 active | AID 1242;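 active means inhibition above 30.3% in the primary screen of four-compound pools, then above 30% when the compound was retested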;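 further: compounds exposed to preformed 24 h biofilms for 48 h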
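Incubation: 24 h biofilm formation, then 48 h compound exposure, 37 °C | Material: C. albicans biofilms | Buffer or medium: RPMI/MOPS medium, pH 7.0 | Measured by: 2-h Alamar Blue fluorescence, 535/590 nm excitation/emission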
Mcl1 Noxa PPI: disrupts binding of human Mcl-1 to Noxa peptide. inhibition, % at 21.7 µM. 1.5% of 220,000 active. TR-FRET Mcl-1/Noxa peptide binding, 2 h. Q07820;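 active means compounds that cut the protein-peptide binding signal by more than 50% relative to plate controls in a single-dose test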;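 further: His-tagged Mcl-1 with rhodamine Noxa BH3 peptide and terbium anti-His antibody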
14-3-3 Bad PPI: disrupts binding of bovine 14-3-3 zeta to phospho-Bad peptide | TR-FRET 14-3-3zeta/Dy647-pBad peptide displacement, 1 h | inhibition, % at 21.7 µM | 0.71% of 220,000 active | AID 781;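 active means inhibition above about 70%, limit read from the data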
Hck Nef conf: confirmation of Hck-Nef kinase inhibitors; calls only at 10 µM; AID 463188; 28% of 1,300 active; Recombinant Hck-YEEI:Nef, Z-Lyte FRET kinase assay; shares compounds with Hck-Nef inh;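 active means average inhibition of at least 50%, with Z-scores no higher than 3 in both the phospho-tyrosine peptide and fluorescence counterscreens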
Each line names hits and unclear results; the compound was inactive in the other large screens (follow-up assays come after a bar, where shown). Sampled rows, rich in hits. Any-hit rate of the full collection: about 3.2%.

COc1ccc(Br)cc1/C=C/C(=O)NC(=S)Nc1ccc(Cl)c(C(=O)O)c1	Hck-Nef inh 58 | Hck Nef conf inactive
CCC(C)Nc1nc(N)c([N+](=O)[O-])c(Nc2cc(OC)ccc2OC)n1 (stereo not drawn)	Hck-Nef inh 52 (no result: Bim-Mcl-1) | Hck Nef conf inactive
COc1ccc(C2CC(c3ccccc3)=NN2c2ccc(S(N)(=O)=O)cc2)cc1OC (stereo not drawn)	Hck-Nef inh 74 | Hck Nef conf inactive
c1ccc(CNc2ncnc3ccccc23)cc1	none (no result: Calb biofilm kill)
Cc1cc(C)n(C(=O)Cn2nc([N+](=O)[O-])cc2C)n1	none
Cc1cccc(CSC2=NCCN2C(=O)c2ccc(Br)o2)c1	none (no result: Calb biofilm kill)
Nc1nn2cc(-c3ccccc3)nc2c2ccccc12	Hck-Nef inh 50 | Hck Nef conf active
NS(=O)(=O)c1ccc(N2N=C(c3ccc(Br)cc3)CC2c2ccc(F)cc2)cc1 (stereo not drawn)	Hck-Nef inh 117 (no result: Calb biofilm kill) | Hck Nef conf inactive
O=S(=O)([O-])C/C(=C\c1ccc(Cl)cc1)c1cc[n+](CCO)cc1	none
CCNc1nc2cccnc2s1	none (no result: Bim-Mcl-1)
O=C(O)CC1(CC(=O)Nc2cc(F)ccc2Cl)CCCCC1	none (no result: Bim-Mcl-1)
COc1ccc(CNC(=O)Cn2ncn3c(cc4ccccc43)c2=O)cc1	none (no result: Bim-Mcl-1)
O=C(N=Nc1c(O)[nH]c2ccccc12)c1cc(NS(=O)(=O)c2cccs2)cc(NS(=O)(=O)c2cccs2)c1	Hck-Nef inh 88, Mcl1 Noxa PPI 57, 14-3-3 Bad PPI 80 | Hck Nef conf active
NNC(=S)Nc1ccc(C(F)(F)F)cc1Cl	none (no result: Bim-Mcl-1)
O=C1NN(c2ccccc2)C(=O)/C1=C\c1ccc(-c2cc([N+](=O)[O-])ccc2O)o1	Hck-Nef inh 76, Mcl1 Noxa PPI 87 | Hck Nef conf active
CCOC(=O)c1c(C)[nH]c(C(=O)OCCOc2ccc(Cl)cc2)c1C	none
CCC(=O)N1CCc2cc(Br)cc(S(=O)(=O)N(C)c3ccc(OC)cc3OC)c21	none
CC(C)=CCN1CCN(Cc2cn[nH]c2C2CCCCC2)CC1CCO (stereo not drawn)	none
O=C(Cn1nc(-c2ccc3c(c2)OCCO3)ccc1=O)Nc1ccc(-n2cnnn2)cc1	Hck-Nef inh 52 | Hck Nef conf inactive
N=C1S/C(=C\c2ccc(-c3ccccc3C(=O)O)o2)C(=O)N1c1ccc2c(c1)OCO2	Hck-Nef inh 85, Mcl1 Noxa PPI 60 | Hck Nef conf active
CC(=O)Nc1ccc(N2C(=O)c3ccc(C(=O)Nc4nnc(SCc5ccc(F)cc5)s4)cc3C2=O)cc1	Hck-Nef inh 86 | Hck Nef conf inactive
O=C(CSCc1ccc(Cl)cc1)Nc1ccc(-c2nnc(-c3ccccc3)o2)cc1	Mcl1-Bid inh 59, Hck-Nef inh 91 | Hck Nef conf inactive
COc1cc(/C=C/[N+](=O)[O-])ccc1OCc1cccc(C(=O)O)c1	Hck-Nef inh 62, Mcl1 Noxa PPI 60 | Hck Nef conf inactive
COc1ccc(C(=O)Nc2ccccc2-c2nnn(CC(=O)Nc3ccc4c(c3)OCCO4)n2)cc1	Hck-Nef inh 60 (no result: Calb biofilm kill) | Hck Nef conf inactive
Cc1cc(/C=C2\NC(=O)NC2=O)c(C)n1-c1cccnc1	Hck-Nef inh 52 (no result: Bim-Mcl-1) | Hck Nef conf inactive
COc1ccc(/C=C/c2nnc(NC(=O)c3ccco3)s2)cc1	Hck-Nef inh 53 (no result: Bim-Mcl-1) | Hck Nef conf inactive
COCCn1nnnc1C(c1ccccc1)N1CCN(c2ccccc2)CC1 (stereo not drawn)	none
Cc1cc(/C=C2\SC(=Nc3ccc(F)cc3)NC2=O)c(C)n1-c1ccc(S(N)(=O)=O)cc1	Hck-Nef inh 65 (no result: Calb biofilm kill) | Hck Nef conf active
O=C(Cn1c2ccc(F)cc2c2nc3n(c(=O)c21)CCS3)Nc1ccccc1C(F)(F)F	Hck-Nef inh 89, 14-3-3 Bad PPI 81 | Hck Nef conf inactive
O=S(=O)(Cc1ccc(Cl)cc1)Nc1ccc(Cl)cn1	none
COc1ccc2c(c1)nc(SCC(=O)C(C)(C)C)n2C	14-3-3 Bad PPI 73 (no result: Calb biofilm kill)
CCN1C(=O)c2cccc3c(NC(=O)c4ccccc4)ccc1c23	none
CC(OC(=O)Cc1coc2cc3c(cc12)CCC3)C(=O)NC(N)=O (stereo not drawn)	none
CCOC(=O)C1=C(O)/C(=C/c2ccc(OCC(=O)O)c(OC)c2)SC1=Nc1ccc(OCC)cc1	none
Cn1c2ccccc2c(=O)c2c(=O)n(Cc3ccco3)c(-c3ccc(C(C)(C)C)cc3)nc21	Mcl1-Bid inh 52, Hck-Nef inh 55 (no result: Bim-Mcl-1) | Hck Nef conf inactive
O=C1NN(c2ccc(Cl)cc2)C(=O)/C1=C\c1ccc(-c2cccc(C(=O)O)c2)o1	Hck-Nef inh 53, Mcl1 Noxa PPI 81 | Hck Nef conf inactive
O=C(NCc1ccccc1)C1=C[C@H](C2CC2)C[C@H](OCCCCO)O1	none
Cc1cc(Br)ccc1OCCCCN1CCCCC1	none
Cc1onc(-c2ccccc2)c1C(=O)Nc1ccc(S(=O)(=O)Nc2nccs2)cc1	none (no result: Bim-Mcl-1)
COc1ccc(OCC(=O)Nc2nc3ccc(NC(C)=O)cc3s2)cc1	Hck-Nef inh 51 | Hck Nef conf inactive
CCOC(=O)N1CCN(C(=O)CSc2ccc3nnc(CCNC(=O)c4ccccc4)n3n2)CC1	none
Cc1cc2nc(-c3ccc4c(c3)CCC4)ccn2n1	none
CCN1CCCC1CNCc1cccc(OC)c1OCc1ccc(F)cc1 (stereo not drawn)	14-3-3 Bad PPI 77
Cc1ccc(-c2csc(C3=C(O)CN(NC(=O)c4ccc([N+](=O)[O-])cc4)C3=N)n2)cc1	none
CC(C)C1N(C(N)=S)N=CC1(C)C (stereo not drawn)	none (no result: Bim-Mcl-1)
O=Cc1c(-c2ccccc2)nc2ccccn12	none (no result: Bim-Mcl-1)
COc1ccc(Cl)cc1Nc1nc(-c2sc(NC(=O)c3ccccc3)nc2C)cs1	Mcl1-Bid inh 70 (no result: Calb biofilm kill)
O=C(CSc1ncccn1)NC1CCCc2ccccc21 (stereo not drawn)	none
Cc1ccc(NC(=O)CCc2c(C)nc3ncnn3c2C)cc1	none (no result: Calb biofilm kill)
COc1ccccc1N1C(=N)S/C(=C\c2ccc(-c3ccccc3C(=O)O)o2)C1=O	Hck-Nef inh 60, Mcl1 Noxa PPI 53 | Hck Nef conf active
N#Cc1ncn(-c2ccc(Oc3ccccc3)cc2)c1N	Hck-Nef inh 74 | Hck Nef conf inactive
CCOC(=O)c1c(C)nc2c(c1-c1cc(OC)ccc1OC)C(=O)CC(C)(C)C2	none (no result: Bim-Mcl-1)
Cc1ccc(Nc2nc(=O)c3cc([N+](=O)[O-])ccc3s2)cc1	Hck-Nef inh 57 (no result: Bim-Mcl-1) | Hck Nef conf inactive
CCCCn1c(=O)[nH]c(=O)c2c1nc(-c1ccc(-c3ccccc3Br)o1)n2CC	Mcl1 Noxa PPI 55 (no result: Calb biofilm kill)
CCOc1cc(/C=C\[N+](=O)[O-])ccc1OCC(=O)N1CCOCC1	none
